Laboratory results reported in ChEMBL document CHEMBL2390927, “Design, synthesis and antimicrobial evaluation of novel benzimidazole type of Fluconazole analogues and their synergistic effects with Chloromycin, Norfloxacin and Fluconazole” (2013).
≈ marks a conversion by molar mass, not a printed value.

Tests used:
Saccharomyces cerevisiae = assay: Antifungal activity against Saccharomyces cerevisiae after 24 hrs by two-fold serial dilution method; assay type: functional
Procedure, shortened: (§1)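 Spore suspension in sterile distilled water from one-day-old cultures on Sabouraud agar, final 1–5 × 10³ spore mL⁻¹. Compound stocks diluted in sterile RPMI 1640 as two-fold serial dilutions in microdilution plates. MIC is the lowest concentration completely inhibiting growth. Growth monitored visually and spectrophotometrically, in triplicate.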

Staphylococcus aureus [1] = assay: Antibacterial activity against methicillin-resistant Staphylococcus aureus N315 after 24 hrs by two-fold serial dilution method; assay type: functional; settings: N315, 24 h
Cyberlindnera jadinii = assay: Antifungal activity against Candida utilis after 24 hrs by two-fold serial dilution method; assay type: functional; settings: Williopsis jadinii; procedure, shortened: as §1
Pseudomonas aeruginosa = assay: Antibacterial activity against Pseudomonas aeruginosa ATCC 27853 after 24 hrs by two-fold serial dilution method; assay type: functional; settings: ATCC 27853, 24 h
Procedure, shortened: (§2)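 MIC taken as the lowest concentration giving complete growth inhibition, by standard two-fold serial dilution in 96-well plates following NCCLS. Stocks in DMSO, diluted in Mueller–Hinton broth. Inoculum adjusted with sterile saline to 1 × 10⁵ CFU. DMSO with inoculum and no drug served as solvent control. Growth read visually and spectrophotometrically, in triplicate.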

Candida albicans = assay: Antifungal activity against Candida albicans ATCC 76615 after 24 hrs by two-fold serial dilution method; assay type: functional; settings: ATCC 76615, 24 h; procedure, shortened: as §1
Bacillus = assay: Antibacterial activity against Bacillus proteus ATCC 13315 after 24 hrs by two-fold serial dilution method; assay type: functional; settings: ATCC 13315, 24 h; procedure, shortened: as §2
Bacillus subtilis = assay: Antibacterial activity against Bacillus subtilis ATCC 21216 after 24 hrs by two-fold serial dilution method; assay type: functional; settings: ATCC 21216, 24 h; procedure, shortened: as §2
Escherichia coli = assay: Antibacterial activity against Escherichia coli JM109 after 24 hrs by two-fold serial dilution method; assay type: functional; settings: JM109, 24 h
Staphylococcus aureus [2] = assay: Antibacterial activity against Staphylococcus aureus ATCC 6538 after 24 hrs by two-fold serial dilution method; assay type: functional; settings: ATCC 6538, 24 h
Candida = assay: Antifungal activity against Candida mycoderma after 24 hrs by two-fold serial dilution method; assay type: functional; procedure, shortened: as §1
Salmonella typhi = assay: Antibacterial activity against Bacillus typhi after 24 hrs by two-fold serial dilution method; assay type: functional, Salmonella enterica subsp. enterica serovar Typhi; settings: Salmonella enterica
Procedure, shortened: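 Two-fold serial dilution in 96-well plates following NCCLS; compounds dissolved in DMSO as stocks, then diluted in Mueller-Hinton broth; bacterial suspension adjusted with sterile saline to 1 × 10⁵ CFU; MIC taken as lowest concentration completely inhibiting growth, monitored visually and spectrophotometrically; DMSO-plus-inoculum well as solvent control; triplicate.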

Aspergillus flavus = assay: Antifungal activity against Aspergillus flavus after 24 hrs by two-fold serial dilution method; assay type: functional; procedure, shortened: as §1
Micrococcus luteus = assay: Antibacterial activity against Micrococcus luteus ATCC 4698 after 24 hrs by two-fold serial dilution method; assay type: functional; settings: ATCC 4698, 24 h; procedure, shortened: as §2

| SMILES | MIC (Saccharomyces cerevisiae) | MIC (Staphylococcus aureus [1]) | MIC (Cyberlindnera jadinii) | MIC (Pseudomonas aeruginosa) | MIC (Candida albicans) | MIC (Bacillus) | MIC (Bacillus subtilis) | MIC (Escherichia coli) | MIC (Staphylococcus aureus [2]) | MIC (Candida) | MIC (Salmonella typhi) | MIC (Aspergillus flavus) | MIC (Micrococcus luteus) |
| --- | --- | --- | --- | --- | --- | --- | --- | --- | --- | --- | --- | --- | --- |
| CC(=O)c1cc2ccc(OCc3ccc(CN(Cc4nc5ccccc5[nH]4)c4ccc(C)cc4)cc3)cc2oc1=O | 32 µg/mL (≈ 58.9 µM) | 64 µg/mL (≈ 118 µM) | 64 µg/mL (≈ 118 µM) | 128 µg/mL (≈ 235 µM) | 64 µg/mL (≈ 118 µM) | 256 µg/mL (≈ 471 µM) | 64 µg/mL (≈ 118 µM) | 128 µg/mL (≈ 235 µM) | 128 µg/mL (≈ 235 µM) | 128 µg/mL (≈ 235 µM) | 128 µg/mL (≈ 235 µM) | 64 µg/mL (≈ 118 µM) | 128 µg/mL (≈ 235 µM) |
| CCn1cc(C(=O)O)c(=O)c2cc(F)c(N3CCNCC3)cc21 [NORFLOXACIN] |  | 1 µg/mL (≈ 3.13 µM) |  | 1 µg/mL (≈ 3.13 µM) |  | 4 µg/mL (≈ 12.5 µM) | 2 µg/mL (≈ 6.26 µM) | 1 µg/mL (≈ 3.13 µM) | 8 µg/mL (≈ 25.1 µM) |  | 1 µg/mL (≈ 3.13 µM) |  | 1 µg/mL (≈ 3.13 µM) |
| Fc1ccc(NCc2nc3ccccc3[nH]2)c(F)c1 | 32 µg/mL (≈ 123 µM) | 64 µg/mL (≈ 247 µM) | 32 µg/mL (≈ 123 µM) | 64 µg/mL (≈ 247 µM) | 64 µg/mL (≈ 247 µM) | 16 µg/mL (≈ 61.7 µM) | 32 µg/mL (≈ 123 µM) | 16 µg/mL (≈ 61.7 µM) | 16 µg/mL (≈ 61.7 µM) | 32 µg/mL (≈ 123 µM) | 32 µg/mL (≈ 123 µM) | 64 µg/mL (≈ 247 µM) | 64 µg/mL (≈ 247 µM) |
| CCCCCCN(Cc1nc2ccccc2[nH]1)c1ccc(C)cc1 | 64 µg/mL (≈ 199 µM) | 128 µg/mL (≈ 398 µM) | 128 µg/mL (≈ 398 µM) | 64 µg/mL (≈ 199 µM) | 64 µg/mL (≈ 199 µM) | 256 µg/mL (≈ 796 µM) | 128 µg/mL (≈ 398 µM) | 256 µg/mL (≈ 796 µM) | 128 µg/mL (≈ 398 µM) | 128 µg/mL (≈ 398 µM) | 64 µg/mL (≈ 199 µM) | 64 µg/mL (≈ 199 µM) | 64 µg/mL (≈ 199 µM) |
| CCCCCCCCCCN(Cc1nc2ccccc2[nH]1)c1ccc(C)cc1 | 32 µg/mL (≈ 84.8 µM) | 64 µg/mL (≈ 170 µM) | 64 µg/mL (≈ 170 µM) | 128 µg/mL (≈ 339 µM) | 64 µg/mL (≈ 170 µM) | 256 µg/mL (≈ 678 µM) | 64 µg/mL (≈ 170 µM) | 128 µg/mL (≈ 339 µM) | 128 µg/mL (≈ 339 µM) | 128 µg/mL (≈ 339 µM) | 128 µg/mL (≈ 339 µM) | 64 µg/mL (≈ 170 µM) | 128 µg/mL (≈ 339 µM) |
| Cc1cc(=O)oc2cc(OCCCCCCN(Cc3nc4ccccc4[nH]3)c3ccc(F)cc3)ccc12 | 32 µg/mL (≈ 64.1 µM) | 128 µg/mL (≈ 256 µM) | 16 µg/mL (≈ 32 µM) | 16 µg/mL (≈ 32 µM) | 16 µg/mL (≈ 32 µM) | 64 µg/mL (≈ 128 µM) | 16 µg/mL (≈ 32 µM) | 128 µg/mL (≈ 256 µM) | 32 µg/mL (≈ 64.1 µM) | 32 µg/mL (≈ 64.1 µM) | 64 µg/mL (≈ 128 µM) | 32 µg/mL (≈ 64.1 µM) | 128 µg/mL (≈ 256 µM) |
| Cc1ccc(N(Cc2ccc(Cl)cc2)Cc2nc3ccccc3[nH]2)cc1 | 128 µg/mL (≈ 354 µM) | 64 µg/mL (≈ 177 µM) | 64 µg/mL (≈ 177 µM) | 64 µg/mL (≈ 177 µM) | 64 µg/mL (≈ 177 µM) | 32 µg/mL (≈ 88.4 µM) | 64 µg/mL (≈ 177 µM) | 32 µg/mL (≈ 88.4 µM) | 32 µg/mL (≈ 88.4 µM) | 32 µg/mL (≈ 88.4 µM) | 64 µg/mL (≈ 177 µM) | 128 µg/mL (≈ 354 µM) | 128 µg/mL (≈ 354 µM) |
| Fc1ccc(N(Cc2nc3ccccc3[nH]2)Cc2ccc(Cl)cc2Cl)cc1 | 64 µg/mL (≈ 160 µM) | 64 µg/mL (≈ 160 µM) | 32 µg/mL (≈ 79.9 µM) | 64 µg/mL (≈ 160 µM) | 32 µg/mL (≈ 79.9 µM) | 32 µg/mL (≈ 79.9 µM) | 64 µg/mL (≈ 160 µM) | 128 µg/mL (≈ 320 µM) | 32 µg/mL (≈ 79.9 µM) | 64 µg/mL (≈ 160 µM) | 64 µg/mL (≈ 160 µM) | 64 µg/mL (≈ 160 µM) | 64 µg/mL (≈ 160 µM) |
| Cc1ccc(N(Cc2ccc([N+](=O)[O-])cc2)Cc2nc3ccccc3[nH]2)cc1 | 64 µg/mL (≈ 172 µM) | 256 µg/mL (≈ 687 µM) | 64 µg/mL (≈ 172 µM) | 64 µg/mL (≈ 172 µM) | 128 µg/mL (≈ 344 µM) | 64 µg/mL (≈ 172 µM) | 64 µg/mL (≈ 172 µM) | 64 µg/mL (≈ 172 µM) | 32 µg/mL (≈ 85.9 µM) | 64 µg/mL (≈ 172 µM) | 64 µg/mL (≈ 172 µM) | 128 µg/mL (≈ 344 µM) | 128 µg/mL (≈ 344 µM) |
| FC(F)(F)c1cc(N(Cc2nc3ccccc3[nH]2)Cc2ccc(Cl)cc2Cl)cc(C(F)(F)F)c1 | 32 µg/mL (≈ 61.7 µM) | 64 µg/mL (≈ 123 µM) | 64 µg/mL (≈ 123 µM) | 128 µg/mL (≈ 247 µM) | 64 µg/mL (≈ 123 µM) | 32 µg/mL (≈ 61.7 µM) | 64 µg/mL (≈ 123 µM) | 64 µg/mL (≈ 123 µM) | 64 µg/mL (≈ 123 µM) | 64 µg/mL (≈ 123 µM) | 64 µg/mL (≈ 123 µM) | 64 µg/mL (≈ 123 µM) | 128 µg/mL (≈ 247 µM) |
| Cc1ccc(N(Cc2nc3ccccc3[nH]2)Cc2ccc(Cl)cc2Cl)cc1 | 64 µg/mL (≈ 161 µM) | 64 µg/mL (≈ 161 µM) | 64 µg/mL (≈ 161 µM) | 64 µg/mL (≈ 161 µM) | 64 µg/mL (≈ 161 µM) | 32 µg/mL (≈ 80.7 µM) | 32 µg/mL (≈ 80.7 µM) | 32 µg/mL (≈ 80.7 µM) | 64 µg/mL (≈ 161 µM) | 128 µg/mL (≈ 323 µM) | 64 µg/mL (≈ 161 µM) | 128 µg/mL (≈ 323 µM) | 128 µg/mL (≈ 323 µM) |
| OC(Cn1cncn1)(Cn1cncn1)c1ccc(F)cc1F [FLUCONAZOLE] | 16 µg/mL (≈ 52.2 µM) |  | 8 µg/mL (≈ 26.1 µM) |  | 1 µg/mL (≈ 3.27 µM) |  |  |  |  | 4 µg/mL (≈ 13.1 µM) |  | 256 µg/mL (≈ 836 µM) |  |
